# Results from ChEMBL document CHEMBL4251593, “Nontoxic combretafuranone analogues with high in vitro antibacterial activity” (Eur J Med Chem, 2018).
# Active and inactive are the calls of the source. No cut-off for these calls is given here.
# Assays:
# MCF7 = assay: Cytotoxicity against human MCF7 cells assessed as reduction in cell viability after 48 hrs by ATPlite-based luminescent assay; settings: MCF7, 48 h
# PC-3 [1] = assay: Cytotoxicity against human PC3 cells assessed as reduction in cell viability after 48 hrs by ATPlite-based luminescent assay; settings: PC-3, 48 h
# Outline: (§1)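 Cells were grown […] with 10% FBS, glutamax, NEAA and pen/strep at 37 °C, 5% CO2. Media were DMEM for RPE-1, HepG2 and BJ (BJ plus 10 ng/ml bFGF), F-12K for PC3, and IMDM for K562/HL-60. Cells were seeded at 500 per well and dosed from DMSO at 12 concentrations, 40 µM to 1 nM, in triplicate. After 48 h, intracellular ATP was read by luminescence. ED50 was obtained by variable-slope nonlinear regression.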
# Aspergillus fumigatus = assay: Antifungal activity against Aspergillus fumigatus 231 up to 1 mM after 24 to 48 hrs by microdilution assay; assay type: functional, organism-based
# Outline: (§2)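 Fungal microdilution following modified CLSI M27-A3/M38-A2, in RPMI 1640 with L-glutamine and 0.165 M MOPS at pH 7.0, with DMSO no more than 2% final. Compounds were 2-fold serially diluted from 2000 to 0.488 µmol/l. The inoculum was 5×10^3 cfu/ml. Incubation was at 35 °C, read visually at 24/48 h (T. mentagrophytes at 72/120 h). MIC was IC80 for yeasts and IC50 for filamentous fungi, determined twice in duplicate.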
# [2] = test system: Staphylococcus epidermidis; assay: Antibacterial activity against Staphylococcus epidermidis HK6966/08 clinical isolate after 48 hrs by microdilution assay; assay type: functional; settings: HK6966/08, 48 h
# Candida parapsilosis = assay: Antifungal activity against Candida parapsilosis ATCC 22019 up to 1 mM after 24 to 48 hrs by microdilution assay; assay type: functional, organism-based; outline: as §2
# K562 [3] = assay: Induction of apoptosis in human K562 cells assessed as caspase 3/7 activity after 24 hrs by caspase-glo luminescent assay; assay type: cell-based; settings: K562, 24 h
# Outline: (§3)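 Cells were seeded at 500 per well in their growth media and exposed to 12 concentrations from 40 µM to 1 nM, delivered from DMSO, in triplicate. After 24 h, caspase-3/7 activity was read by Caspase-Glo luminescence. Data were normalized and ED50 was fitted by variable-slope nonlinear regression.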
# Trichosporon asahii = assay: Antifungal activity against Trichosporon asahii 1188 clinical isolate up to 1 mM after 24 to 48 hrs by microdilution assay; assay type: functional, organism-based; outline: as §2
# Candida albicans [4] = assay: Antifungal activity against Candida albicans ATCC 44859 up to 1 mM after 24 to 48 hrs by microdilution assay; assay type: functional, organism-based; outline: as §2
# Klebsiella pneumoniae [5] = assay: Antibacterial activity against Klebsiella pneumoniae HK14368/08 clinical isolate after 48 hrs by microdilution assay; assay type: functional; settings: HK14368/08, 48 h
# TERT-RPE1 [6] = assay: Cytotoxicity against human RPE1 cells assessed as reduction in cell viability after 48 hrs by ATPlite-based luminescent assay; settings: RPE-1, 48 h; outline: as §1
# Pseudomonas aeruginosa [7] = assay: Antibacterial activity against Pseudomonas aeruginosa ATCC 9027 after 24 hrs by microdilution assay; assay type: functional; settings: ATCC 9027, 24 h
# Outline: (§4)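 Broth microdilution in Mueller-Hinton medium buffered to pH 7.4 (±0.2), with DMSO as diluent at no more than 2% final. Compounds were tested as 2-fold serial dilutions from 2000 to 0.488 µmol/l. The inoculum was 0.5 McFarland (1.5×10^8 cfu/ml). Plates were held at 37 °C and read visually at 24 and 48 h. MIC was taken as 95% growth inhibition versus control, determined twice in duplicate.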
# Klebsiella pneumoniae [8] = assay: Antibacterial activity against Klebsiella pneumoniae HK11750/08 clinical isolate after 48 hrs by microdilution assay; assay type: functional; settings: HK11750/08, 48 h
# Candida tropicalis = assay: Antifungal activity against Candida tropicalis 156 clinical isolate up to 1 mM after 24 to 48 hrs by microdilution assay; assay type: functional, organism-based; outline: as §2
# K562 [9] = assay: Cytotoxicity against human K562 cells assessed as reduction in cell viability after 48 hrs by ATPlite-based luminescent assay; settings: K562, 48 h; outline: as §1
# Staphylococcus aureus [10] = assay: Antibacterial activity against methicillin-resistant Staphylococcus aureus HK5996/08 clinical isolate after 24 hrs by microdilution assay; assay type: functional; settings: HK5996/08, 24 h
# Candida albicans [11] = assay: Antifungal activity against Candida albicans ATCC 90028 up to 1 mM after 24 to 48 hrs by microdilution assay; assay type: functional, organism-based; outline: as §2
# TERT-RPE1 [12] = assay: Induction of apoptosis in human RPE1 cells assessed as caspase 3/7 activity after 24 hrs by caspase-glo luminescent assay; assay type: cell-based; settings: RPE-1, 24 h; outline: as §3
# Escherichia coli [13] = assay: Antibacterial activity against Escherichia coli ATCC 8739 after 24 hrs by microdilution assay; assay type: functional; settings: ATCC 8739, 24 h; outline: as §4
# HepG2 [14] = assay: Induction of apoptosis in human HepG2 cells assessed as caspase 3/7 activity after 24 hrs by caspase-glo luminescent assay; assay type: cell-based; settings: HepG2, 24 h; outline: as §3
# Enterococcus sp. [15] = assay: Antibacterial activity against Enterococcus sp. HK14365/08 clinical isolate after 24 hrs by microdilution assay; assay type: functional; settings: HK14365/08, 24 h
# HL-60 [16] = assay: Induction of apoptosis in human HL60 cells assessed as caspase 3/7 activity after 24 hrs by caspase-glo luminescent assay; assay type: cell-based; settings: HL-60, 24 h; outline: as §3
# Staphylococcus aureus [17] = assay: Antibacterial activity against Staphylococcus aureus ATCC 6538 after 24 hrs by microdilution assay; assay type: functional; settings: ATCC 6538, 24 h
# HepG2 [18] = assay: Cytotoxicity against human HepG2 cells assessed as reduction in cell viability after 48 hrs by ATPlite-based luminescent assay; settings: HepG2, 48 h; outline: as §1
# Clavispora lusitaniae = assay: Antifungal activity against Candida lusitaniae 2446/I clinical isolate up to 1 mM after 24 to 48 hrs by microdilution assay; assay type: functional, organism-based; outline: as §2
# [19] = test system: Trichophyton mentagrophytes; assay: Antifungal activity against Trichophyton mentagrophytes 445 up to 1 mM after 72 to 120 hrs by microdilution assay; assay type: functional, organism-based; outline: as §2
# Pichia kudriavzevii [20] = assay: Antifungal activity against Candida krusei ATCC 6258 up to 1 mM after 24 to 48 hrs by microdilution assay; assay type: functional, organism-based; outline: as §2
# [21] = test system: Staphylococcus epidermidis; assay: Antibacterial activity against Staphylococcus epidermidis HK6966/08 clinical isolate after 24 hrs by microdilution assay; assay type: functional; settings: HK6966/08, 24 h
# Pseudomonas aeruginosa [22] = assay: Antibacterial activity against Pseudomonas aeruginosa ATCC 9027 after 48 hrs by microdilution assay; assay type: functional; settings: ATCC 9027, 48 h; outline: as §4
# Staphylococcus aureus [23] = assay: Antibacterial activity against methicillin-resistant Staphylococcus aureus HK5996/08 clinical isolate after 48 hrs by microdilution assay; assay type: functional; settings: HK5996/08, 48 h
# PC-3 [24] = assay: Induction of apoptosis in human PC3 cells assessed as caspase 3/7 activity after 24 hrs by caspase-glo luminescent assay; assay type: cell-based; settings: PC-3, 24 h; outline: as §3
# Klebsiella pneumoniae [25] = assay: Antibacterial activity against Klebsiella pneumoniae HK14368/08 clinical isolate after 24 hrs by microdilution assay; assay type: functional; settings: HK14368/08, 24 h
# Lichtheimia corymbifera = assay: Antifungal activity against Absidia corymbifera 272 up to 1 mM after 24 to 48 hrs by microdilution assay; assay type: functional, organism-based; outline: as §2
# Pichia kudriavzevii [26] = assay: Antifungal activity against Candida krusei E28 clinical isolate up to 1 mM after 24 to 48 hrs by microdilution assay; assay type: functional, organism-based; outline: as §2
# Enterococcus sp. [27] = assay: Antibacterial activity against Enterococcus sp. HK14365/08 clinical isolate after 48 hrs by microdilution assay; assay type: functional; settings: HK14365/08, 48 h
# Klebsiella pneumoniae [28] = assay: Antibacterial activity against Klebsiella pneumoniae HK11750/08 clinical isolate after 24 hrs by microdilution assay; assay type: functional; settings: HK11750/08, 24 h
# Escherichia coli [29] = assay: Antibacterial activity against Escherichia coli ATCC 8739 after 48 hrs by microdilution assay; assay type: functional; settings: ATCC 8739, 48 h; outline: as §4
# HL-60 [30] = assay: Cytotoxicity against human HL60 cells assessed as reduction in cell viability after 48 hrs by ATPlite-based luminescent assay; settings: HL-60, 48 h; outline: as §1
# Nakaseomyces glabratus = assay: Antifungal activity against Candida glabrata 20/I clinical isolate up to 1 mM after 24 to 48 hrs by microdilution assay; assay type: functional, organism-based; outline: as §2
# BJ = assay: Cytotoxicity against human BJ cells assessed as reduction in cell viability after 48 hrs by ATPlite-based luminescent assay; outline: as §1
# Staphylococcus aureus [31] = assay: Antibacterial activity against Staphylococcus aureus ATCC 6538 after 48 hrs by microdilution assay; assay type: functional; settings: ATCC 6538, 48 h
smiles,measurement,setting,value
Cc1ccc(C2=C(c3ccc(Br)cc3)C(=O)OC2CO)cc1 (stereo not given),IC50,MCF7,> 40 µM
same,IC50,PC-3 [1],> 40 µM
same,Activity,Aspergillus fumigatus,inactive
same,MIC95,[2],62.5 µM
same,Activity,Candida parapsilosis,inactive
same,IC50,K562 [3],46.7 µM
same,Activity,Trichosporon asahii,inactive
same,Activity,Candida albicans [4],inactive
same,MIC95,Klebsiella pneumoniae [5],> 500 µM
same,IC50,TERT-RPE1 [6],> 40 µM
same,MIC95,Pseudomonas aeruginosa [7],> 500 µM
same,MIC95,Klebsiella pneumoniae [8],> 500 µM
same,Activity,Candida tropicalis,inactive
same,IC50,K562 [9],31.4 µM
same,MIC95,Staphylococcus aureus [10],62.5 µM
same,Activity,Candida albicans [11],inactive
same,IC50,TERT-RPE1 [12],> 40 µM
same,MIC95,Escherichia coli [13],> 500 µM
same,IC50,HepG2 [14],> 40 µM
same,MIC95,Enterococcus sp. [15],500 µM
same,IC50,HL-60 [16],> 40 µM
same,MIC95,Staphylococcus aureus [17],15.6 µM
same,IC50,HepG2 [18],> 40 µM
same,Activity,Clavispora lusitaniae,inactive
same,Activity,[19],inactive
same,Activity,Pichia kudriavzevii [20],inactive
same,MIC95,[21],62.5 µM
same,MIC95,Pseudomonas aeruginosa [22],> 500 µM
same,MIC95,Staphylococcus aureus [23],62.5 µM
same,IC50,PC-3 [24],> 40 µM
same,MIC95,Klebsiella pneumoniae [25],> 500 µM
same,Activity,Lichtheimia corymbifera,inactive
same,Activity,Pichia kudriavzevii [26],inactive
same,MIC95,Enterococcus sp. [27],> 500 µM
same,MIC95,Klebsiella pneumoniae [28],> 500 µM
same,MIC95,Escherichia coli [29],> 500 µM
same,IC50,HL-60 [30],21.3 µM
same,Activity,Nakaseomyces glabratus,inactive
same,IC50,BJ,> 40 µM
same,MIC95,Staphylococcus aureus [31],15.6 µM
